# Source: PubChem BioAssay (Sanford-Burnham Center for Chemical Genomics)
# G6PDH counter – counter-screen for G6PDH assay hits: L. mesenteroides G6PDH inhibition; Purified L. mesenteroides G6PDH, diaphorase/resazurin coupled fluorescence, 45 min; inhibition, % at 5 µM; actives 0.12% (n = 200,000); in the data active = inhibition above about 50%
# PfGluPho inh – PfG6PD (Plasmodium falciparum) enzyme inhibition | PfGluPho enzyme, NADPH resazurin-diaphorase fluorescence | inhibition, % at 20 µM | actives 0.78% (n = 350,000) | AID 504690;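 active = inhibition reaching at least a set limit at 20 µM in the primary screen, cut at about 59% in these data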;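 note: 0% = DMSO wells with substrate and 100% = DMSO wells lacking glucose-6-phosphate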
# Diaphorase inh – diaphorase inhibition or chemical oxidation counter-screen. inhibition, % at 20 µM. AID 1217. actives 0.69% (n = 190,000). diaphorase resazurin-to-resorufin fluorescence, NADH, 16 min; bacterial (C. kluyveri) enzyme, not human;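 active = primary screen inhibition at 20 µM above a set limit, cut at about 50% in these data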;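 note: plate controls were DMSO with full reaction for no effect and wells lacking NADH for full effect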
#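 System: Diaphorase enzyme from Clostridium kluyveri | Amount: Enzyme working solution with 0.14 U/mL diaphorase | Benchmarks: No-NADH positive control and DMSO neutral control | Signal: Fluorescence of resorufin formed from resazurin, Ex 544/Em 590 nm | Schedule: 16-min room-temperature incubation before reading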
# HKDC1 inhibitor – HKDC1 (human) hexokinase inhibition; Q2TB90; recombinant HKDC1, G6PDH/diaphorase resazurin coupled fluorescence; inhibition, % at 20 µM; actives 0.16% (n = 340,000); AID 493160;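 active = inhibition above about 35% when tested at 20 µM, limit read from the data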;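 note: plate controls were DMSO wells with enzyme for no effect and DMSO wells lacking enzyme for full effect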
#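 Material – in-house recombinant HK5 (HKDC1) enzyme · Quantity – HKDC1 at 5 µg/mL · Buffer or medium – pH 8.0 Tris buffer with 10 mM MgCl2 · Reagent – glucose with 1 mM ATP · Dosing – single 20 µM dose · Times – reaction time 90 min, room temperature, protected from light · Technique – resorufin fluorescence at 613 nm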
# PfGluPho conf – confirmation of Plasmodium falciparum G6PD inhibitors | AID 504753 | actives 34% (n = 2,400) | inhibition, % at 20 µM | shares compounds with PfGluPho inh | recombinant PfGluPho, NADPH-diaphorase-resazurin fluorescence;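 active = inhibition of at least 50% at 20 µM in any single replicate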;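 note: 0% = DMSO with substrate and 100% = DMSO lacking glucose-6-phosphate substrate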
# Diaphorase 10uM – inhibits diaphorase or oxidizes, flagging false PfG6PD hits | shares compounds with PfGluPho inh | diaphorase-coupled resazurin reduction, fluorescence, NADPH 10 uM | inhibition, % at 20 µM | actives 39% (n = 820);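 active = average inhibition reaching 50% or more with the compound at 20 µM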;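 note: resorufin red fluorescence formed as diaphorase reduces resazurin using NADPH; 0% = DMSO with enzyme and 100% = DMSO without enzyme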
# Diaphorase 30uM – inhibits diaphorase or oxidizes, flagging false PfG6PD hits. actives 29% (n = 820). shares compounds with PfGluPho inh. AID 504863. inhibition, % at 20 µM. Diaphorase/resazurin coupled assay, resorufin fluorescence, 30 uM NADPH;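 active = inhibition averaging 50% or more, tested at 20 µM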;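 note: 0% = DMSO with enzyme and 100% = DMSO wells lacking diaphorase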
# An asterisk follows results filed as active; / = no result shown. Compounds with a hit are over-represented: about 1.3% of the library has one in this group of screens.
SMILES,G6PDH counter,PfGluPho inh,Diaphorase inh,HKDC1 inhibitor,PfGluPho conf,others
Nc1ccc(CNC(=O)OCC2c3ccccc3-c3ccccc32)cc1,/,117*,/,1,74*,Diaphorase 10uM=65*;Diaphorase 30uM=56*
O=C(COC(=O)c1ccc([N+](=O)[O-])o1)Nc1ccc2c(c1)OC(F)(F)O2,/,22,/,/,/,
O=C(CNc1ccccc1)c1ccc([N+](=O)[O-])cc1,5,64*,10,-13,2,
O=C1C=CC(=Nc2ccc3c(c2)Cc2cc(F)ccc2-3)O1,/,61*,/,-1,4,
CCCCCC(=O)N1C[C@@H](n2cc(COC(=O)c3ccccc3)nn2)[C@H](O)C[C@@H]1c1ccc(Cl)cc1,/,24,/,/,/,
CCOC(=O)N1CCN(c2ccc(S(=O)(=O)N3CCC(C)CC3)cc2[N+](=O)[O-])CC1,/,0,/,-1,/,
CCC(C)[C@H](NC(=O)N1CC(=O)Nc2ccccc21)C(=O)N[C@H](C(=O)O)c1ccccc1 (some centres not stated),/,12,/,-5,/,
O=C(O)c1ccn(CSc2cc(Cl)ccc2Cl)n1,/,-13,/,-4,/,
COc1ccc(-n2c(N)c(C(=O)NCc3ccco3)sc2=S)cc1,11,48,20,-3,/,
O=C(CSc1ccc(Cl)cc1)N/N=C/c1cccnc1,4,63*,6,-2,36,
COc1cccc(/C=N/NC(=O)CSc2cccc3cccnc23)c1,/,69*,/,-18,54*,Diaphorase 10uM=64*;Diaphorase 30uM=41
CC1=C(C)CS(=O)N(S(=O)(=O)c2ccccc2)C1 (configuration not stated),10,55,16,1,/,
c1nc(SSc2ncnc3nc[nH]c23)c2[nH]cnc2n1,/,118*,/,-2,108*,Diaphorase 10uM=-21;Diaphorase 30uM=-15
COc1ccc(NC(=S)Nc2ccc3snnc3c2)cc1,18,29,23,15,/,
COc1cc(NCCCn2cnc(C(=O)Nc3ccc(C)c(C)c3)n2)cc(OC)c1OC,/,73*,/,8,61*,Diaphorase 10uM=-17;Diaphorase 30uM=-16
COc1ccc(NC(=O)c2ccc(NC(=O)CN3CCN(c4ccc(O)cc4)CC3)cc2)cc1,/,75*,/,9,36,
COc1ccccc1NS(=O)(=O)c1cc(NC(=S)NCCN2CCOCC2)ccc1N1CCOCC1,2,66*,4,-7,40,
O=C(OCc1cn([C@H]2CN(C(=O)c3cccs3)[C@@H](c3ccc(Cl)cc3)C[C@@H]2O)nn1)c1ccccc1,/,5,/,/,/,
COc1cccc(C(=O)Nc2ccc(Cl)c(C(F)(F)F)c2)c1,-22,65*,20,3,-15,
Cn1c(NN)nc2sc3c(c2c1=O)CC(C)(C)OC3,12,65*,9,-15,34,
COc1ccc(NC(=O)CS(=O)(=O)c2cn(CC(=O)N(C(C)C)C(C)C)c3ccccc23)c(OC)c1,/,-4,/,1,/,
O=C1C=C(O)c2[nH]c(=O)ccc2C1=O,/,69*,/,22,30,
O=C(NCc1ccccn1)c1cccc(S(=O)(=O)Nc2ccccc2Cl)c1,/,-7,/,-9,/,
Cc1ccc(N=Nc2ccc(O)c3ncccc23)cc1,4,-26,5,-28,/,
Cc1cc(C)nc(Nc2n[nH]c(-c3ccc(N)cc3)n2)n1,-2,-8,6,-2,/,
SMILES,G6PDH counter,PfGluPho inh,Diaphorase inh,HKDC1 inhibitor,PfGluPho conf,others
O=[N+]([O-])c1ccc(SNc2ccccc2)c([N+](=O)[O-])c1,/,26,/,6,/,
CCC(COC)Oc1cc(NCc2ccccc2)c2ncn(C(C)C)c2c1 (configuration not stated),/,83*,/,21,40,
O=C(N/N=C/c1cc([N+](=O)[O-])ccc1O)Nc1ccccc1,28,-12,/,-13,/,
CCN(Cc1ccccc1)CC(O)COC(c1ccc(OC)cc1)c1ccc(OC)cc1 (configuration not stated),/,17,/,-4,/,
Cc1cc(C)c2c(=O)n(CC(=O)NC3CCCC3)sc2n1,/,90*,/,1,73*,Diaphorase 10uM=-32;Diaphorase 30uM=-16
CCCCN(C(=O)c1ccc(NC2CC2)c([N+](=O)[O-])c1)c1c(N)n(CC(C)C)c(=O)[nH]c1=O,/,-22,/,4,/,
O=C(O)C1CCCN1c1nc(-c2ccc(Cl)c(Cl)c2)cc(C(F)(F)F)n1 (configuration not stated),/,-9,/,1,/,
COC(=O)CCC(=O)OC1(C)C(=O)C=C2C=C(C3CC3)N(CCCOC(C)C)C=C2C1=O (configuration not stated),/,68*,/,20,23,
O=C(Nc1cc(S(=O)(=O)N2CCOCC2)ccc1N1CCCCC1)c1ccc(Cl)cc1,/,80*,/,-5,40,
O=c1ccsn1Cc1ccccc1,4,94*,16,5,75*,Diaphorase 10uM=-4;Diaphorase 30uM=-5
Cc1ccc(-c2nnc(CSc3nnc(COc4ccccc4)n3-c3ccccc3)o2)cc1,-1,3,16,4,/,
COc1ccc(NCc2cc3cc(OC)ccc3[nH]c2=O)cc1,36,73*,46,5,26,
O=C(NC(=S)NCCN1CCOCC1)c1ccc(F)cc1,12,3,7,4,/,
CC1=CC(=O)C(C(C)C)=C/C1=N/OS(=O)(=O)c1ccccc1,/,105*,/,16,96*,Diaphorase 10uM=73*;Diaphorase 30uM=77*
COc1cc(C(=O)O/N=C2/C=CC(=O)C(C)=C2C)cc(OC)c1OC,4,32,33,7,/,
Cc1cccc(C2(c3cccc(C)c3)CC2C(=O)Nc2ccc([N+](=O)[O-])cc2O)c1 (configuration not stated),19,113*,30,-5,60*,Diaphorase 10uM=55*;Diaphorase 30uM=38
Cc1noc(C)c1S(=O)(=O)N(C)C[C@H]1Oc2ccc(NS(=O)(=O)c3cn(C)cn3)cc2C(=O)N([C@H](C)CO)C[C@@H]1C,/,-11,/,-6,/,
COc1ccc(CCNCCC(c2ccccc2)c2ccccc2)cc1OC,/,-6,/,/,/,
Cc1ccc(C(=O)Nc2nnc(S(=O)(=O)N3CCC(C)CC3)s2)cc1,/,84*,/,0,50*,Diaphorase 10uM=33;Diaphorase 30uM=38
Cc1ccc(/C=C/C(=O)N2CCN(S(=O)(=O)c3ccc(C)c(C)c3)CC2)o1,12,62*,19,8,50*,Diaphorase 10uM=-19;Diaphorase 30uM=-23
COc1cc(N)c2ncsc2c1,/,69*,/,13,72*,Diaphorase 10uM=-11;Diaphorase 30uM=-11
Cc1cccc(NC(=S)NCCc2ccccc2)n1,1,70*,13,-2,24,
Cc1occc1-c1nnc(SCC(=O)Nc2ccccn2)o1,1,1,2,-3,/,
Cc1ccc(/C=C/C(=O)N2CCc3ccccc32)o1,0,85*,21,2,10,
Cn1cc(S(=O)(=O)Cc2ccc(F)cc2)c2ccccc21,/,103*,/,2,62*,Diaphorase 10uM=69*;Diaphorase 30uM=51*
N#Cc1c(NC(=O)CSc2nnc(-c3ccco3)n2-c2ccccc2)sc2c1CCC2,5,-8,0,-5,/,
O=C(NCCn1cc(SCc2ccccc2)c2ccccc21)c1c(F)cccc1F,21,64*,20,-2,-20,
O=C(COC(=O)CCS(=O)(=O)c1ccccc1)Nc1ccc(N2CCCCC2)cc1,/,-2,/,0,/,
CCC(=O)NC1=C(Cl)C(=O)C(NC(=O)CC)=C(Cl)C1=O,/,114*,/,23,114*,Diaphorase 10uM=98*;Diaphorase 30uM=97*
CCC1(CC)Cc2ccccc2-c2nc(NN)[nH]c(=O)c21,/,76*,/,5,31,
